Consider two molecules from ChEMBL document CHEMBL4342513, “Implementation of the CYP Index for the Design of Selective Tryptophan-2,3-dioxygenase Inhibitors” (ACS Med Chem Lett, 2020).

≈ marks a conversion by molar mass, not a printed value.

For series [1], the target named is Tryptophan 2,3-dioxygenase (Homo sapiens, UniProt P48775). In words: Inhibition of TDO in human SW48 cells after 24 hrs by NFK green reagent based assay. The class given is cell-based.
Series [2] can be described thus: Oral bioavailability in mouse at 5 mg/kg. The series is classed as ADME, organism-based. Particulars: in vivo.
Series [3] in a line: Volume of distribution at steady state in mouse. The class given is ADME, organism-based. Particulars: in vivo, read-out: Vdss.
Series [4] is described as follows: Protein binding in mouse plasma assessed as unbound fraction. The class given is ADME, cell-free.
A short description of series [5]: Clearance in mouse liver microsomes. The class given is ADME, Microsome. The method, boiled down: (§1)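 Clearance was measured in liver microsome incubations from human, rat and mouse. It is expressed as scaled clearance in mL/min/kg.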
In general terms: Liver microsomes are vesicles of endoplasmic reticulum, rich in cytochrome P450 enzymes.

Series [6] is described as follows: Kinetic solubility of compound. The series is classed as physicochemical. Particulars: read-out: Kinetic_solubility.
Series [7] can be described thus: AUC (infinity) in mouse. The class given is ADME, organism-based. More on the design: time infinity. Particulars: in vivo.
Series [8] in a line: Clearance in iv dosed mouse plasma. The class given is ADME, organism-based. The method, boiled down:
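Compounds were given to mice as discrete (single-compound) intravenous doses. Plasma clearance (CLp) is expressed in mL/min/kg.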

A short description of series [9]: Half life in mouse. The class given is ADME, organism-based. The conditions noted are these: in vivo.
For series [10], the species on record is Homo sapiens. In words: Selectivity index, ratio of IC50 for inhibition of CYP3A4 (unknown origin) to EC50 for inhibition of EC50 for inhibition of TDO in human SW48 cells. The class given is cell-based.
A further series deals with Cytochrome P450 3A4 (Homo sapiens, UniProt P08684). In words: Inhibition of CYP3A4 (unknown origin). The series is classed as ADME.
Cytochrome P450 3A4, sequence (P08684 whole entry): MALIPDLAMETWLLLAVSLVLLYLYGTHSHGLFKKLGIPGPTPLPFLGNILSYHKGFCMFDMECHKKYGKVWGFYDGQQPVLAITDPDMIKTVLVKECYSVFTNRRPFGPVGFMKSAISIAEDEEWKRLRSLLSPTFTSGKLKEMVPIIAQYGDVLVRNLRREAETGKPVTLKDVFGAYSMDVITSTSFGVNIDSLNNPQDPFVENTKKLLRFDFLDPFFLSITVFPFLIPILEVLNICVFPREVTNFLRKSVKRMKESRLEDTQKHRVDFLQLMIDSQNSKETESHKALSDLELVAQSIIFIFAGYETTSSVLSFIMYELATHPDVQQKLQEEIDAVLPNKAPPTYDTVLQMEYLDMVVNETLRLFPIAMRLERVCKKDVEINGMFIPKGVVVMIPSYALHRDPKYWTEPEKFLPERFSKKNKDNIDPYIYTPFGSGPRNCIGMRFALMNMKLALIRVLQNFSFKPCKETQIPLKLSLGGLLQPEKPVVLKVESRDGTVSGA
The nature of series [11]: Unbound clearance in mouse plasma. The series is classed as ADME, cell-free.
The nature of series [12]: Apparent permeability across apical to basolateral side in MDCK cells. The class given is ADME, cell-based, Canis lupus familiaris. The conditions noted are these: dog.
The species entered for series [13] is Homo sapiens. Briefly: Selectivity index, ratio of EC50 for inhibition of IDO1 in human A172 cells in presence of IFNgamma to EC50 for inhibition of TDO in human SW48 cells. The class given is cell-based.
The nature of series [14]: Oral bioavailability in mouse at 1 mg/kg dosed as cassette formulation. The conditions noted are these: in vivo. The series is classed as ADME, organism-based.
Series [15] can be described thus: Clearance in human liver microsomes. The series is classed as ADME, Microsome. The procedure, abridged:
as §1

Series [16] is described as follows: Clearance in rat liver microsomes. The class given is ADME, Microsome. The procedure, abridged: as §1
The subject of series [17] is Mus musculus. In words: In vivo inhibition of TDO in mouse assessed as blood tryptophan levels by measuring AUC at 100 mg/kg (reference value: 570 microM.hr). The class given is functional, organism-based. The method, boiled down:
(§2)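 Mouse pharmacodynamic study with escalating doses up to 100 mg/kg and a vehicle-treated comparison group. Blood tryptophan concentration was followed over time.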

A short description of series [18]: Cmax in mouse at 100 mg/kg. The conditions noted are these: in vivo. The series is classed as ADME, organism-based. Set-up: dose 100 mg/kg.
Series [19] in a line: Cmax in mouse at 30 mg/kg. The class given is ADME, organism-based. More on the design: dose 30 mg/kg. Particulars: in vivo.
A short description of series [20]: AUC (infinity) in mouse at 100 mg/kg. The series is classed as ADME, organism-based. Set-up: dose 100 mg/kg, time infinity. The conditions noted are these: in vivo.
Series [21] deals with Mus musculus. Briefly: In vivo inhibition of TDO in mouse assessed as blood tryptophan levels by measuring AUC at 10 mg/kg (reference value: 570 microM.hr). The series is classed as functional, organism-based. The procedure, abridged: as §2
Series [22] is described as follows: AUC (infinity) in mouse at 30 mg/kg. Particulars: in vivo. More on the design: dose 30 mg/kg, time infinity. The class given is ADME, organism-based.
Series [23] in a line: AUC (infinity) in mouse at 10 mg/kg. The series is classed as ADME, organism-based. More on the design: dose 10 mg/kg, time infinity. Particulars: in vivo.
Series [24] can be described thus: Cmax in mouse at 10 mg/kg. Particulars: in vivo. Set-up: dose 10 mg/kg. The series is classed as ADME, organism-based.
For series [25], the system named is Mus musculus. In words: In vivo inhibition of TDO in mouse assessed as blood tryptophan levels by measuring Cmax at 10 mg/kg (reference value: 340 microM). The series is classed as functional, organism-based. Set-up: dose 10 mg/kg. The method, boiled down: as §2
Series [26] deals with Indoleamine 2,3-dioxygenase 1 (Homo sapiens, UniProt P14902). In words: Inhibition of IDO1 in human A172 cells after 24 hrs in presence of IFNgamma by NFK green reagent based assay. The series is classed as cell-based.
Indoleamine 2,3-dioxygenase 1, sequence (P14902 whole entry): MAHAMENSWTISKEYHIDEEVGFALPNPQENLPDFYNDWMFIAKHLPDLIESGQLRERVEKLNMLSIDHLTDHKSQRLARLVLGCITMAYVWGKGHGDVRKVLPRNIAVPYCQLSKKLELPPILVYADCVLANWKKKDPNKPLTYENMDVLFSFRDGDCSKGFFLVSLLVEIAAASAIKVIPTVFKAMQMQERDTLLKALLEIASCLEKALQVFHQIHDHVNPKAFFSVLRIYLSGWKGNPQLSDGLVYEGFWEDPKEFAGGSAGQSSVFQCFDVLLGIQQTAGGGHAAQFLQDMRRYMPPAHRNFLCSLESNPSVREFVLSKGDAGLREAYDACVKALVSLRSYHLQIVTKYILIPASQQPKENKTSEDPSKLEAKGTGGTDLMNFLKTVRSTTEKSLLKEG
Series [27] relates to Mus musculus. Briefly: In vivo inhibition of TDO in mouse assessed as blood tryptophan levels by measuring AUC at 30 mg/kg (reference value: 570 microM.hr). The class given is functional, organism-based. The procedure, abridged:
as §2

Series [28] relates to Mus musculus. Briefly: In vivo inhibition of TDO in mouse assessed as blood tryptophan levels by measuring Cmax at 100 mg/kg (reference value: 340 microM). Set-up: dose 100 mg/kg. The class given is functional, organism-based. The method, boiled down:
as §2

For series [29], the system named is Mus musculus. In words: In vivo inhibition of TDO in mouse assessed as blood tryptophan levels by measuring Cmax at 30 mg/kg (reference value: 340 microM). The series is classed as functional, organism-based. Set-up: dose 30 mg/kg. The procedure, abridged:
as §2

Tryptophan 2,3-dioxygenase, sequence (P48775 whole entry): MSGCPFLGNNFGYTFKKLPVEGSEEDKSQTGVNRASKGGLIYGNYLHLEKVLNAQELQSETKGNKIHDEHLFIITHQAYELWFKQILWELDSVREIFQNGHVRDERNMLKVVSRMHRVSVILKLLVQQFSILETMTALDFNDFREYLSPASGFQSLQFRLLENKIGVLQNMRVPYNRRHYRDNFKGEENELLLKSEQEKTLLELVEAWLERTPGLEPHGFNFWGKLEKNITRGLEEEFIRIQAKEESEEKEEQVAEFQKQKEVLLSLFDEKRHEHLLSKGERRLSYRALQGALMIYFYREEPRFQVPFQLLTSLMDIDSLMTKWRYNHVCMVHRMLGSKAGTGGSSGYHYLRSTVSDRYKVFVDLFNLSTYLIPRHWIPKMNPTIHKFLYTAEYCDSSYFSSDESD

In turn, `O[C@@H]1c2ccnn2CC[C@H]1[C@H]1c2ccccc2-c2cncn21` gave an EC50 in [1] of 130 nM. The values for the bioavailability in [2] and in series [14] were 70% and 140%, respectively. Further, the Vd in series [3] was found to be 1.1 L/kg. For the same molecule, the fraction unbound in series [4] was found to be 0.09. The CLhep predicted in series [5] is 45 mL/min/kg; in series [15], less than 3.9 mL/min/kg; in series [16], 37 mL/min/kg. For the same molecule, the solubility kinetic in series [6] came to 149 µM (≈ 43.6 µg/mL). Besides, the AUC(0-inf) in [7] worked out at 0.81 µM·h. Moreover, in [8], the clearance is 28 mL/min/kg. Also, the half-life in series [9] was 46.8 min. Further, in the series listed under Homo sapiens [10], the Ratio IC50/EC50 is more than 77. Besides, on Cytochrome P450 3A4, the IC50 is more than 10000 nM. In addition, in series [11], the CL free was 310 mL/min/kg. Besides, the Papp A→B in series [12] turned out to be 13 ×10⁻⁶ cm/s. In addition, the Ratio EC50 in the series listed under Homo sapiens [13] was 35.

As for `O[C@@H]1c2cnccc2CC[C@H]1[C@H]1c2ccccc2-c2cncn21`, the results for the AUC in the series on Mus musculus [17], in the series with Mus musculus [21] and in the series on Mus musculus [27] were 404000 ng·h/mL, 139000 ng·h/mL and 229000 ng·h/mL, respectively. Also, the EC50 worked out at 50 nM in [1] and 1400 nM in series [26]. Also, the bioavailability in [2] turned out to be 78%; in [14], 68%. Further, the Cmax in series [18] was found to be 70 µM; in series [19] it was 21.2 µM; in series [24], 4.1 µM; in the series with Mus musculus [25], 420 µM; in the series with Mus musculus [28] it was 540 µM; in the series on Mus musculus [29], 560 µM. Besides, the Vd in [3] was found to be 1.4 L/kg. The total exposure AUC(0-inf) in series [20] was 210 µM·h; in [7] it was 0.34 µM·h; in series [22], 35 µM·h; in series [23] it was 5 µM·h. For the same molecule, the fraction unbound in series [4] was determined as 0.07. Also, the CLhep predicted in [5] was 71 mL/min/kg; in series [15] it was 6.9 mL/min/kg; in [16], 38 mL/min/kg. In series [6], the solubility kinetic is 139 µM (≈ 42.2 µg/mL). The same molecule registered a clearance in series [8] of 29 mL/min/kg. Further, the half-life in series [9] is 37.2 min. Also, the Ratio IC50/EC50 in the series listed under Homo sapiens [10] is 48. On Cytochrome P450 3A4, this molecule displayed an IC50 of 2400 nM. The CL free in series [11] amounted to 410 mL/min/kg. The Papp A→B in [12] is 11 ×10⁻⁶ cm/s. In the series listed under Homo sapiens [13], the Ratio EC50 is 28.

Broadly, the EC50 is the concentration that produces a half-maximal response. A word on the fraction unbound: it is the share of the substance not bound to proteins or other matrix. A word on the AUC(0-inf): it is total exposure, with the tail of the curve extrapolated. Low values mean low exposure, high ones high exposure. As usually defined, the clearance is the volume of plasma or blood freed of the substance per unit of time. What is called half-life is how long it takes for the measured level to halve. Low readings indicate fast loss, high ones slow loss. What is called IC50 is the concentration that inhibits the measured activity by half. Read a low IC50 as higher potency. The term Papp A→B denotes the apparent permeability from the apical to the basolateral side of a cell layer.
